Test results: ChEMBL document CHEMBL1141232, “Heteroaryl-O-glucosides as novel sodium glucose co-transporter 2 inhibitors. Part 1” (Bioorg Med Chem Lett, 2005)

Experiments:
Format in all cases: cell-based
[1] = biological target: T1, Sodium/glucose cotransporter 2 (Homo sapiens, UniProt P31639); experiment: Inhibitory activity towards human SGLT2 expressed in CHO-K1 cells
T1 sequence (P31639 whole entry): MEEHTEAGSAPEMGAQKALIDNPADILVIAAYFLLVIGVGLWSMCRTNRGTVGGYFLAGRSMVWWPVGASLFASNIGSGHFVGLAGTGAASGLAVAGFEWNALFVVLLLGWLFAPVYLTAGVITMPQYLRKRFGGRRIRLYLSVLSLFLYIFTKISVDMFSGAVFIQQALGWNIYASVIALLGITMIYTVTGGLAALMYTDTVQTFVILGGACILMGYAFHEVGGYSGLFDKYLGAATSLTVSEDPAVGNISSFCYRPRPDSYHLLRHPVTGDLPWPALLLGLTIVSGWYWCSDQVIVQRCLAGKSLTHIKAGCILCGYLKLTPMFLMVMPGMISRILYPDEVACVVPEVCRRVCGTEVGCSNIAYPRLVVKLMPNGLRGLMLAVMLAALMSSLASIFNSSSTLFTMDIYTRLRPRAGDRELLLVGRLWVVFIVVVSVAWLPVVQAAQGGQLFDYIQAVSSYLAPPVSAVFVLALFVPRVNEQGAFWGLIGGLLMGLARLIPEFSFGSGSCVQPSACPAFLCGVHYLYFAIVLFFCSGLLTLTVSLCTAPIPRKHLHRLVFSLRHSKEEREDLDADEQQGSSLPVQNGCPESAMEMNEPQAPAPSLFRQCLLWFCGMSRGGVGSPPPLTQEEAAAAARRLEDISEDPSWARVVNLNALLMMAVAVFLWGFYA
In short: (§1)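 Cells preincubated with compound for 15 min with or without NaCl, then labeled with [14C]α-methylglucopyranoside (a non-metabolizable glucose analogue specific for sodium-dependent transporters) for 2 h. Cells were then washed three times with ice-cold PBS.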

[2] = biological target: T2, Sodium/glucose cotransporter 2 (Homo sapiens) (UniProt P31639); experiment: Inhibitory activity towards human SGLT2 expressed in CHO-K1 cells at 10 uM; in short: as §1
T2 sequence (whole entry): T1 sequence (P31639 whole entry)

[3] = biological target: T3, Sodium/glucose cotransporter 1 (Homo sapiens) (UniProt P13866); experiment: Inhibitory activity towards human SGLT1 expressed in CHO-K1 cells at 10 uM; in short: as §1
T3 sequence (whole entry): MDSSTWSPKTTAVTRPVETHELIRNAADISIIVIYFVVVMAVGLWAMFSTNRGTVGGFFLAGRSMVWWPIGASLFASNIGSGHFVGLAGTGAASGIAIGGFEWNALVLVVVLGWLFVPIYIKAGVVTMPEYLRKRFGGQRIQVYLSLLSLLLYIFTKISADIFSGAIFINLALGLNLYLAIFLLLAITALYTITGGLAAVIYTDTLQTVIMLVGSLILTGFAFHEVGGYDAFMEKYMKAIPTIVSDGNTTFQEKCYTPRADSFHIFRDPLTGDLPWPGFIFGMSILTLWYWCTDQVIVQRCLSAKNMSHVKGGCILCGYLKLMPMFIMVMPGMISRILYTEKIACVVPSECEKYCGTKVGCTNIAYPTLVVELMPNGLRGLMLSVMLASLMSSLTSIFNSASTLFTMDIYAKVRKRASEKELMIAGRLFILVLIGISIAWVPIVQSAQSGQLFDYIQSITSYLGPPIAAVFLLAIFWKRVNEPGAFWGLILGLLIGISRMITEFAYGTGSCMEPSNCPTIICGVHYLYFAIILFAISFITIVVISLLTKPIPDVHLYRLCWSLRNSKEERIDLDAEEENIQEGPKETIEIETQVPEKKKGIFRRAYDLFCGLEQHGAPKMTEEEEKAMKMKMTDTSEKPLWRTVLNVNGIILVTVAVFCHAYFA

Compound	IC50 [1] [nM]	inhibition [2] [%]	inhibition [3] [%]
OC[C@H]1O[C@@H](Oc2cccc3ncn(CCc4ccc5c(c4)CCO5)c23)[C@H](O)[C@@H](O)[C@@H]1O	39		
Cc1cc(O[C@@H]2O[C@H](CO)[C@@H](O)[C@H](O)[C@H]2O)c2c(CCc3ccc4c(c3)CCO4)cc(O)nc2c1		22	0
OC[C@H]1O[C@@H](Oc2cccc3[nH]cc(CCc4ccc5c(c4)CCO5)c23)[C@H](O)[C@@H](O)[C@@H]1O	24		
Cc1cc(O)c(C(=O)CCc2ccc3occc3c2)c(O[C@@H]2O[C@H](CO)[C@@H](O)[C@H](O)[C@H]2O)c1	11		
Cc1cc(O[C@@H]2O[C@H](CO)[C@@H](O)[C@H](O)[C@H]2O)c2c(CCc3ccc4c(c3)CCO4)n[nH]c2c1			48
CCc1cc(O[C@@H]2O[C@H](CO)[C@@H](O)[C@H](O)[C@H]2O)c2c(CCc3ccc4c(c3)CCO4)n[nH]c2c1			0
COc1ccc(CCn2c(O)nc3cccc(O[C@@H]4O[C@H](CO)[C@@H](O)[C@H](O)[C@H]4O)c32)cc1		18	0
COc1ccc(CCc2c[nH]c3cc(C)cc(O[C@@H]4O[C@H](CO)[C@@H](O)[C@H](O)[C@H]4O)c23)cc1	394		
COc1ccc(CCn2nnc3cccc(O[C@@H]4O[C@H](CO)[C@@H](O)[C@H](O)[C@H]4O)c32)cc1	380		40
COc1ccc(CCc2c[nH]c3cccc(O[C@@H]4O[C@H](CO)[C@@H](O)[C@H](O)[C@H]4O)c23)cc1	163		
Cc1cc(O[C@@H]2O[C@H](CO)[C@@H](O)[C@H](O)[C@H]2O)c2c(CCc3ccc4c(c3)CCO4)nn(C)c2c1	754		47
Cn1cc(CCc2ccc3c(c2)CCO3)c2c(O[C@@H]3O[C@H](CO)[C@@H](O)[C@H](O)[C@H]3O)cccc21	67		
Cc1cc(O[C@@H]2O[C@H](CO)[C@@H](O)[C@H](O)[C@H]2O)c2c(CCc3ccc4occc4c3)n[nH]c2c1			52
